{
  "source": "the EternaBench riboswitch data",
  "tested_on": "MS2 coat protein",
  "test": "apparent Kd, MS2 coat protein; higher = weaker binding; RNA-MaP array; FMN 200 µM where present",
  "summary_of_the_method": "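Stalled E. coli RNA polymerase transcribed each design on Illumina sequencing-chip clusters. The clusters were titrated with SNAP-549-labelled MS2 coat protein, starting at 0.7 or 1.5 nM and doubling up to 3 µM, first without ligand and then with constant ligand, in 100 mM Tris-HCl pH 7.5, 80 mM KCl, 4 mM MgCl2, BSA, DTT, yeast tRNA and Tween-20. Green signal was normalised to red-channel RNA signal and to the control-cluster median Fmax. The apparent Kd is the median of filtered binding-curve fits made for each cluster.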",
  "key": {"[1]": {"settings": "designed as: ON switch for flavin mononucleotide, no ligand"}, "[2]": {"settings": "ligand present: flavin mononucleotide, designed as: ON switch for flavin mononucleotide"}, "[3]": {"settings": "designed as: OFF switch for flavin mononucleotide, no ligand"}, "[4]": {"settings": "ligand present: flavin mononucleotide, designed as: OFF switch for flavin mononucleotide"}},
  "data": [
    {"sequence": "CGCUACAGCCAGAAGGACAUGAGGAUCACCCAUGUAGGAUAUGGGAGACGCAGUCCCGUGUAGAGAAACUACGCUACUGUAGCG", "values": [
      {"measurement": "apparent Kd", "setting": "[1]", "result": 430, "unit": "nM"},
      {"measurement": "apparent Kd", "setting": "[2]", "result": 183, "unit": "nM"}
    ]},
    {"sequence": "UGGUACUAGGGAGGAUAUGGGAAGAUACAUGAGGAUCACCCAUGUUUAAGAAUGCCGUGAGGCAACUAGAAGGCCCUAGUACCU", "values": [
      {"measurement": "apparent Kd", "setting": "[1]", "result": 505, "unit": "nM"},
      {"measurement": "apparent Kd", "setting": "[2]", "result": 18.8, "unit": "nM"}
    ]},
    {"sequence": "AGAUGAUGAUGUUAUCUUCGUCGGACAUGAGGAUCACCCAUGUAGGAUAUGCUACUCAAAGAGUAGCAGAAGGACAUGUAUCUU", "values": [
      {"measurement": "apparent Kd", "setting": "[3]", "result": 25.4, "unit": "nM"},
      {"measurement": "apparent Kd", "setting": "[4]", "result": 113, "unit": "nM"}
    ]},
    {"sequence": "AUCCUUAACAAGGAUAUCGGGCGGGAAAUUGUUUGAGAAGGUGUGACAUGAGGAUCACCCAUGUGGCGCGUGGG", "values": [
      {"measurement": "apparent Kd", "setting": "[3]", "result": 317, "unit": "nM"},
      {"measurement": "apparent Kd", "setting": "[4]", "result": 257, "unit": "nM"}
    ]},
    {"sequence": "CUAUUUAGUGCCUCAUUUACAUGAGGAUCACCCAUGUUAACUUAGGAUAUAUUUAUAUUGUUAGAGUAGAAGGAAGUACAUUUU", "values": [
      {"measurement": "apparent Kd", "setting": "[3]", "result": 237, "unit": "nM"},
      {"measurement": "apparent Kd", "setting": "[4]", "result": 208, "unit": "nM"}
    ]},
    {"sequence": "AGAUUUGUACAUGAGGAUCACCCAUGUUAAUAGGUGGUUGUCAGAAGGCAUUAAUAGAGAUUUAAUGAGGAUAUGAAUUAACAA", "values": [
      {"measurement": "apparent Kd", "setting": "[1]", "result": 903, "unit": "nM"},
      {"measurement": "apparent Kd", "setting": "[2]", "result": 593, "unit": "nM"}
    ]},
    {"sequence": "UCCUGACAUGAGGAUCACCCAUGUAAUUCCUGCCGAGGAUAUGGGCAACAAAGCGGUUGGCCAGAAGGCGGACAGC", "values": [
      {"measurement": "apparent Kd", "setting": "[1]", "result": 252, "unit": "nM"},
      {"measurement": "apparent Kd", "setting": "[2]", "result": 150, "unit": "nM"}
    ]},
    {"sequence": "GCUAGUAUUGCAGGAUAUUGUAAAUUAUUAUUUCAAGAAGGGCAUUACAUGAGGAUCACCCAUGUCAUCCUUUGGAAUACUAGC", "values": [
      {"measurement": "apparent Kd", "setting": "[3]", "result": 6.19, "unit": "nM"},
      {"measurement": "apparent Kd", "setting": "[4]", "result": 6.51, "unit": "nM"}
    ]},
    {"sequence": "GUUUAGUGAGGAUAUGUGGCAUCGAUCGAGCGCGGUCGGCUACAGAAGGCACAUGAGGAUCACCCAUGUUUCUC", "values": [
      {"measurement": "apparent Kd", "setting": "[3]", "result": 39.5, "unit": "nM"},
      {"measurement": "apparent Kd", "setting": "[4]", "result": 413, "unit": "nM"}
    ]},
    {"sequence": "GUAGCACAAGCAAAUGUAACAUGAGGAUCACCCAUGUGUUAUGAGGAUAUGGAUGUGAAGUUAAUCCAGAAGGCAUUAUGCUAC", "values": [
      {"measurement": "apparent Kd", "setting": "[1]", "result": 25.2, "unit": "nM"},
      {"measurement": "apparent Kd", "setting": "[2]", "result": 13.2, "unit": "nM"}
    ]},
    {"sequence": "GCACAGGCAGGAUAUACAUGAGGAUCACCCAUGUGACCCUUGAAGUACUCGCGUACUCGUAGAAGGGCCUGUGC", "values": [
      {"measurement": "apparent Kd", "setting": "[3]", "result": 177, "unit": "nM"},
      {"measurement": "apparent Kd", "setting": "[4]", "result": 302, "unit": "nM"}
    ]},
    {"sequence": "GCCGCGUUUCGCGCCUACAUGAGGAUCACCCAUGUUUGUGGGCAGGAUAUCGUCCGCUCUGCGGGCGAGAAGGGCUGUUGUGGU", "values": [
      {"measurement": "apparent Kd", "setting": "[1]", "result": 57.7, "unit": "nM"},
      {"measurement": "apparent Kd", "setting": "[2]", "result": 50, "unit": "nM"}
    ]},
    {"sequence": "CUAUUGGUAACAGGAUAUAUGAGUCCUACAUGAGGAUCACCCAUGUAGGUGAUCUAACGAGAUUAGUAGAAGGGUUACCAAUAG", "values": [
      {"measurement": "apparent Kd", "setting": "[1]", "result": 16.9, "unit": "nM"},
      {"measurement": "apparent Kd", "setting": "[2]", "result": 8.34, "unit": "nM"}
    ]},
    {"sequence": "UUUGAUUAAGUGAGGAUAUACUGUUUGUAUUGAUUGUAGAAGGUACAUGAGGAUCACCCAUGUUUAGUAUUUAU", "values": [
      {"measurement": "apparent Kd", "setting": "[3]", "result": 20.5, "unit": "nM"},
      {"measurement": "apparent Kd", "setting": "[4]", "result": 20, "unit": "nM"}
    ]},
    {"sequence": "GUAUGAAAUACAGGAUAUGUUAGUUUUAAGUGUAUUGGUUAUUACUUAAUUACAGAAGGGUAUUACAUGAGGAUCACCCAUGUA", "values": [
      {"measurement": "apparent Kd", "setting": "[1]", "result": 16.5, "unit": "nM"},
      {"measurement": "apparent Kd", "setting": "[2]", "result": 10.8, "unit": "nM"}
    ]},
    {"sequence": "CCCGGGUUUGUGAGGAUAUGCCCGGGUAAACCCGGGUAGAAGGCACAUGAGGAUCACCCAUGUAAGGGCCCGGG", "values": [
      {"measurement": "apparent Kd", "setting": "[3]", "result": 16.7, "unit": "nM"},
      {"measurement": "apparent Kd", "setting": "[4]", "result": 17, "unit": "nM"}
    ]},
    {"sequence": "GGAUGACAAAGUCAUCCUCAACGGACAUGAGGAUCACCCAUGUAGGAUAUGCUACUCAAAGAGUAGCAGAAGGACAUGUGUCUU", "values": [
      {"measurement": "apparent Kd", "setting": "[3]", "result": 37.3, "unit": "nM"},
      {"measurement": "apparent Kd", "setting": "[4]", "result": 241, "unit": "nM"}
    ]},
    {"sequence": "CACUUAGGCACAUGAGGAUCACCCAUGUCCCGGGAGCCGAGACAGGAUAUGUGCCUCGAAUGUGCACAGAAGGGUCUACUAUGU", "values": [
      {"measurement": "apparent Kd", "setting": "[1]", "result": 165, "unit": "nM"},
      {"measurement": "apparent Kd", "setting": "[2]", "result": 229, "unit": "nM"}
    ]},
    {"sequence": "UGUCGGAGCAGAGGAUAUACAUGAGGAUCACCCAUGUAAUAAAGUGAAGCCUGGAAACGGGCAAUGUAGAAGGCUGCUCCGACA", "values": [
      {"measurement": "apparent Kd", "setting": "[3]", "result": 11.3, "unit": "nM"},
      {"measurement": "apparent Kd", "setting": "[4]", "result": 87.8, "unit": "nM"}
    ]},
    {"sequence": "GAAUAAUUGAUCCAUUUUUAAAACAUGAGGAUCACCCAUGUGCAGGAUAUCGAUAGUUUUAGAUUCGAGAAGGGCAAGAACUGU", "values": [
      {"measurement": "apparent Kd", "setting": "[3]", "result": 88.2, "unit": "nM"},
      {"measurement": "apparent Kd", "setting": "[4]", "result": 149, "unit": "nM"}
    ]},
    {"sequence": "UGGUUGUGAGGAUAUCCAAUAUAUGACAUGAGGAUCACCCAUGUUUCCACUCGUACCUCCGGAGAAGGCACUUGGU", "values": [
      {"measurement": "apparent Kd", "setting": "[3]", "result": 33.4, "unit": "nM"},
      {"measurement": "apparent Kd", "setting": "[4]", "result": 28.4, "unit": "nM"}
    ]},
    {"sequence": "CAUUAGCGAGGAUAUACAUGAGGAUCACCCAUGUGAUCCUAAGGCUGAUCAAGCCUAUGUAGAAGGCGCAAAUC", "values": [
      {"measurement": "apparent Kd", "setting": "[3]", "result": 593, "unit": "nM"},
      {"measurement": "apparent Kd", "setting": "[4]", "result": 83.6, "unit": "nM"}
    ]},
    {"sequence": "GAUCUGACAGGAUAUACAUGAGGAUCACCCAUGUACGAGCUAGCGAAAGCUAGCUCAGGUAGAAGGGUCAGAUC", "values": [
      {"measurement": "apparent Kd", "setting": "[3]", "result": 12.3, "unit": "nM"},
      {"measurement": "apparent Kd", "setting": "[4]", "result": 16.4, "unit": "nM"}
    ]},
    {"sequence": "AUGCUAGUGUGAGGAUAUUAGGCACAUGAGGAUCACCCAUGUAAGAUCAUGACGAUCACGCAUGAUAAGAAGGUACAUUAGCAU", "values": [
      {"measurement": "apparent Kd", "setting": "[3]", "result": 40, "unit": "nM"},
      {"measurement": "apparent Kd", "setting": "[4]", "result": 47, "unit": "nM"}
    ]}
  ]
}
